For one compound, fold change (FC), Activity and Stability results are on record in ChEMBL document CHEMBL2331476, “A novel semisynthetic flavonoid 7-O-galloyltaxifolin upregulates heme oxygenase-1 in RAW264.7 cells via MAPK/Nrf2 pathway” (J Med Chem, 2013).

SMILES strings stand for the structures. Active and inactive are the calls of the source. No cut-off for these calls is given here.

The target in series [1] is T1, Nuclear factor erythroid 2-related factor 2 (Mus musculus) (UniProt Q60795).
T1 sequence (whole entry): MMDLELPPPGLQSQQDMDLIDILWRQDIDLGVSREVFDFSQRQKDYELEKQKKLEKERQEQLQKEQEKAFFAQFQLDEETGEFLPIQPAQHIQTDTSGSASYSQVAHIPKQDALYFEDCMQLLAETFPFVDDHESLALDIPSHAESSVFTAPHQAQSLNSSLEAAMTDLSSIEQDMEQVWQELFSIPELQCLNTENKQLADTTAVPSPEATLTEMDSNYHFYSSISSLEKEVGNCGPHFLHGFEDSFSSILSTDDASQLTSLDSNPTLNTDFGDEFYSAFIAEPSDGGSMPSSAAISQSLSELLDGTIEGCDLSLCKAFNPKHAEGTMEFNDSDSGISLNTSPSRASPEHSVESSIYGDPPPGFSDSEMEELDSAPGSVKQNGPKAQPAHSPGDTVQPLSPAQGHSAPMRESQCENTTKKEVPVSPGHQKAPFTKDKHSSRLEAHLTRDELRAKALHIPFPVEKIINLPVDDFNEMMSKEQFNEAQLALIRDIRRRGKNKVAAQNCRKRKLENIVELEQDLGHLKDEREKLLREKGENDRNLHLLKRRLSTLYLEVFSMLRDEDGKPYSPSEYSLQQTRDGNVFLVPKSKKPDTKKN
The series can be described thus: Activation of Nrf2 in mouse RAW264.7 cells assessed as upregulation of HO1 protein expression at 10 uM after 6 hrs by Western blotting analysis. It counts as cell-based. Summed up:
(§1)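 HO-1 protein in whole-cell lysates (20 μg/lane) of serum-starved RAW264.7 cells after 6 h at 10-50 μM or 50 μM for 1-6 h in serum-free medium, 0.1% DMSO control. Chemiluminescent Western blot; HO-1 densitometry normalized to actin, mean of three experiments.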

Series [2] has as its target T1, Nuclear factor erythroid 2-related factor 2 (Mus musculus). As to the kind of experiment: Activation of Nrf2 in mouse RAW264.7 cells assessed as upregulation of HO1 protein expression at 50 uM after 4 hrs by Western blotting analysis relative to untreated control. It counts as cell-based. The method in brief:
as §1
For orientation: Immunoblotting shows a protein as a band on a membrane.

Series [3] shares this target. As to the kind of experiment: Activation of Nrf2 in mouse RAW264.7 cells assessed as induction of Hmox1 mRNA expression at 50 uM after 6 hrs by real-time PCR analysis in presence of SP600125. In kind it is cell-based. The method in brief: (§2)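 Pretreatment 30 min with 0.1% DMSO, 15 μM PD98059, 15 μM SB203580 or 30 μM SP600125, then 50 μM agent for 6 h in serum-free medium. Hmox1 mRNA by TaqMan qPCR normalized to Gapdh, given as percent of agent-induced expression; mean ± SD of three experiments.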

Series [4] has the same target. As to the kind of experiment: Activation of Nrf2 in mouse RAW264.7 cells assessed as induction of Hmox1 mRNA expression at 50 uM after 6 hrs by real-time PCR analysis in presence of PD98059. In kind it is cell-based. Summed up: as §2
On the technique in general: Real-time PCR tracks product formation cycle by cycle.

In series [5] the target is T2, MAP kinase p38 (Homo sapiens) (UniProt O15264+Q15759+Q16539+P53778). As to the kind of experiment: Activation of p38MAPK in mouse RAW264.7 cells assessed as phosphorylation at Thr180/Tyr182 at 50 uM after 1 hr by Western blotting analysis. It counts as cell-based. Summed up:
(§3)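 p38 phosphorylation at Thr180/Tyr182 and total p38 probed in whole-cell lysates (35 μg/lane) of serum-starved RAW264.7 cells treated for 30 min to 4 h in serum-free medium. Positive controls were 5 μM anisomycin or 75 ng/mL EGF for 30 min. Chemiluminescent Western detection.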

Series [6] has as its target T2, MAP kinase p38 (Homo sapiens). As to the kind of experiment: Activation of p38MAPK in mouse RAW264.7 cells assessed as phosphorylation at Thr180/Tyr182 at 50 uM after 30 mins to 4 hrs by Western blotting analysis. The settings on record: TDE = time-dependent effect. It counts as cell-based. Summed up:
as §3

Series [7] concerns the target T1, Nuclear factor erythroid 2-related factor 2 (Mus musculus). The series can be described thus: Activation of Nrf2 in mouse RAW264.7 cells assessed as reduction of KEAP1 protein level at 10 to 50 uM after 6 hrs by Western blotting analysis. It counts as cell-based. Summed up:
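Whole-cell lysates (20 μg/lane) from serum-starved RAW264.7 cells given 10-50 μM for 6 h or 50 μM for 1-6 h in serum-free medium, 0.1% DMSO vehicle. Keap1 and actin detected by chemiluminescent Western blot; Keap1 band intensity normalized to actin, mean of three experiments.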

For series [8] the target is unchanged. As to the kind of experiment: Activation of Nrf2 in mouse RAW264.7 cells assessed as cytosolic accumulation at 25 uM after 3 hrs by Western blotting analysis. In kind it is cell-based. The method in brief: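 Serum-starved RAW264.7 cells treated 30 min to 3 h (10-50 μM for 3 h, or 50 μM time course); 0.1% DMSO control, 50 μM quercetin positive control. Cytosolic fraction from hypotonic HEPES pH 7.9 buffer with 0.1% NP-40; nuclear fraction by 420 mM NaCl extraction. 30 μg/lane blotted for Nrf2 and actin; Nrf2/actin densitometry, mean of three experiments.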

Series [9] has the same target. As to the kind of experiment: Activation of Nrf2 in mouse RAW264.7 cells assessed as nuclear accumulation at 50 uM after 3 hrs by Western blotting analysis. In kind it is cell-based. The method in brief:
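RAW264.7 cells (passage 5−25) seeded at 1 × 10⁵ cells/cm², switched to serum-free medium after 8 h, left overnight, then treated 3 h in serum-free medium; 0.1% DMSO vehicle control. Cells were swollen in hypotonic HEPES/NP-40 buffer for the cytosolic fraction and nuclei extracted in high-salt buffer. Blots loaded 30 μg/lane, Nrf2 densitometry normalized to actin, mean of three experiments.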

Series [10] shares this target. As to the kind of experiment: Activation of Nrf2 in mouse RAW264.7 cells assessed as upregulation of HO1 protein expression at 50 uM after 3 hrs by Western blotting analysis. It counts as cell-based. Summed up: as §1
Series [11] has the same target. As to the kind of experiment: Activation of Nrf2 in mouse RAW264.7 cells assessed as upregulation of HO1 protein expression at 50 uM after 6 hrs by Western blotting analysis. In kind it is cell-based. The method in brief:
as §1

For series [12] the target is unchanged. As to the kind of experiment: Activation of Nrf2 in mouse RAW264.7 cells assessed as upregulation of Hmox1 gene expression at 50 uM after 6 hrs by real-time PCR analysis relative to GAPDH mRNA expression. In kind it is cell-based. The method in brief:
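Serum-starved RAW264.7 cells were exposed for 6 h in serum-free medium against a 0.1% DMSO control. Total RNA (2 μg) was reverse-transcribed, then TaqMan qPCR run for Hmox1 and Gapdh over 40 cycles. Crossing points were taken by second-derivative maximum, and fold change calculated by the 2^−ΔΔCT method normalized to Gapdh. Mean ± SD of three experiments.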

The subject of series [13] is RAW264.7. As to the kind of experiment: Stability in mouse RAW264.7 cells assessed as gallic acid level at 50 uM after 6 hrs by HPLC/MS analysis. To be noted: raw264.7, 6 h. In kind it is ADME, cell-based.
Series [14] has as its system RAW264.7. As to the kind of experiment: Induction of ROS generation in mouse RAW264.7 cells at 25 uM after 2 hrs by flow cytometric analysis. It counts as functional. The method in brief: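 Serum-starved RAW264.7 cells treated 2 h at 10-50 μM; 100 μM TBHP for 30 min as positive control. Medium replaced, cells loaded with 10 μM carboxy-H₂DCFDA for 15 min at 37 °C. Flow cytometry (488 nm excitation, 525 nm emission, 10,000 events) gave percentage of cells with raised ROS; mean ± SD of three experiments.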

For `O=C(Oc1cc(O)c2c(c1)O[C@H](c1ccc(O)c(O)c1)[C@@H](O)C2=O)c1cc(O)c(O)c(O)c1`, the fold change (FC) came out at 1.1 in series [1]; 1.6 in series [2]; 1.3 in [10]; 2.3 in series [11]; 13.4 in series [12]. In addition, the Activity in series [3] is 90%; in [6] it was “tde”; in series [7], “Dose-dependent effect”; in the series on RAW264.7 [14], 19%. In addition, in series [4], the result was inactive. Besides, the result in series [5], in [8] and in [9] was Active. The Stability result in the series with RAW264.7 [13] was “Stable”.
